The source made the active and inactive calls. The rule behind the calls is not given here.
What was measured:
Carbonic anhydrase 1 = Carbonic anhydrase 1 (Homo sapiens, UniProt P00915); test: Binding affinity to human recombinant CA1 expressed in Escherichia coli by fluorescence-based thermal shift assay
Carbonic anhydrase 9 [1] = target: T1, Carbonic anhydrase 9 (Homo sapiens, UniProt Q16790); test: Binding affinity to human recombinant CA9 catalytic domain assessed as dissociation rate constant at pH 8 by surface plasmon resonance assay
In short: (§1)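 pH-dependence SPR on CA IX or CA XII catalytic domain surfaces, using a denatured-protein reference. Buffers were 50 mM sodium phosphate, 150 mM NaCl, 0.05 % Tween-20 and 2 % DMSO at pH 6.0, 7.0 or 8.0. Ligands ran as 2-fold series (62.5–2000 or 31.3–1000 nM) with 60 s injection and 90–360 s dissociation. Triplicates used a new surface each time. KD = kd/ka from the kinetic fit.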

Carbonic anhydrase 9 [2] = target: T1, Carbonic anhydrase 9; test: Binding affinity to human recombinant CA9 catalytic domain assessed as dissociation constant calculated from kinetic parameters at pH 7 by surface plasmon resonance assay; in short: as §1
Carbonic anhydrase 7 [3] = target: T2, Carbonic anhydrase 7 (Homo sapiens, UniProt P43166); test: Binding affinity to human recombinant CA7 after 30 secs by surface plasmon resonance assay
T2 sequence (P43166 whole entry, the tested form may be a part): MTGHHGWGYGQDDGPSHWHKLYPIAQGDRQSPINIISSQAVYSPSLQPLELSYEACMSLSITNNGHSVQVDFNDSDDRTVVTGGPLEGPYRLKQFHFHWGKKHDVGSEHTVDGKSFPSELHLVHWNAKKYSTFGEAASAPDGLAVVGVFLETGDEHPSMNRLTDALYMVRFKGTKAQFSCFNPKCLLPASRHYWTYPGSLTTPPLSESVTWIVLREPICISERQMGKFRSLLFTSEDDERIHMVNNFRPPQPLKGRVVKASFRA

Carbonic anhydrase 12 [4] = target: T3, Carbonic anhydrase 12 (Homo sapiens, UniProt O43570); test: Binding affinity to human recombinant CA12 catalytic domain assessed as dissociation constant calculated from saturation signal at pH 7 by surface plasmon resonance assay
T3 sequence (O43570 whole entry, the tested form may be a part): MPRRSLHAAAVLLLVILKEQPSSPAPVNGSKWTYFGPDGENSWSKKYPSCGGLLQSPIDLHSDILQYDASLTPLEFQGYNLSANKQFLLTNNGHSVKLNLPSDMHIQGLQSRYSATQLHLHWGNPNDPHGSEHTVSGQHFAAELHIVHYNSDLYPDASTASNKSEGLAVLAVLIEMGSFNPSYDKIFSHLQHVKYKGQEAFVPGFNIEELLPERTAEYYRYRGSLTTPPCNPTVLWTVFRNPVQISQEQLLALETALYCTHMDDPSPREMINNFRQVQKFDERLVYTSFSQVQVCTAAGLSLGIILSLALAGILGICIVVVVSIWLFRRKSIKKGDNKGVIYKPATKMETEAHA

Carbonic anhydrase 9 [5] = target: T1, Carbonic anhydrase 9; test: Binding affinity to human recombinant CA9 catalytic domain assessed as association rate constant after 30 secs by surface plasmon resonance assay
In short: (§2)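 SPR kinetics at 25 °C on amine-coupled isozyme surfaces, with immobilization protein level and acetate coupling pH set per isozyme. Running buffer PBST, pH 7.4, with 2 % DMSO. Ligands run as 2-fold series from 15.6 to 2000 nM at 30 or 90 µL/min, with 30 s association and 180 s dissociation.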

Carbonic anhydrase 12 [6] = target: T3, Carbonic anhydrase 12; test: Binding affinity to human recombinant CA12 catalytic domain assessed as dissociation constant calculated from saturation signal at pH 8 by surface plasmon resonance assay
Carbonic anhydrase 13 [7] = target: T4, Carbonic anhydrase 13 (Homo sapiens, UniProt Q8N1Q1); test: Slow rate dissociation at human recombinant CA13 after 30 sec by surface plasmon resonance assay; in short: as §2
Target sequence in this assay (Q8N1Q1 whole entry, looked up, the tested form may be a part): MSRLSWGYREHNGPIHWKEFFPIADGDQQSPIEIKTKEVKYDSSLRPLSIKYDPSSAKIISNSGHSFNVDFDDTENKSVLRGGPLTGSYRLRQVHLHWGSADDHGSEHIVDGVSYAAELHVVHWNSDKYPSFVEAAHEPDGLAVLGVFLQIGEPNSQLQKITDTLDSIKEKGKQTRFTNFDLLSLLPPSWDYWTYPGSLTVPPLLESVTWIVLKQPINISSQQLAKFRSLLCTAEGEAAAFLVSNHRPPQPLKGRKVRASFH

Carbonic anhydrase 9 [8] = target: T1, Carbonic anhydrase 9; test: Binding affinity to human recombinant CA9 catalytic domain assessed as dissociation rate constant at pH 6 by surface plasmon resonance assay; in short: as §1
Carbonic anhydrase 13 [9] = target: T4, Carbonic anhydrase 13; test: Binding affinity to human recombinant CA13 by fluorescence-based thermal shift assay
Target sequence in this assay (Q8N1Q1 whole entry, the tested form may be a part): as the sequence (Q8N1Q1 whole entry, looked up, the tested form may be a part) above

Carbonic anhydrase 9 [10] = target: T1, Carbonic anhydrase 9; test: Binding affinity to human recombinant CA9 catalytic domain assessed as association rate constant at pH 8 by surface plasmon resonance assay; in short: as §1
Carbonic anhydrase 12 [11] = target: T3, Carbonic anhydrase 12; test: Binding affinity to human recombinant CA12 catalytic domain by fluorescence-based thermal shift assay
Carbonic anhydrase 9 [12] = target: T1, Carbonic anhydrase 9; test: Binding affinity to human recombinant CA9 catalytic domain assessed as association rate constant at pH 6 by surface plasmon resonance assay; in short: as §1
Carbonic anhydrase 7 [13] = target: T2, Carbonic anhydrase 7; test: Binding affinity to human recombinant CA7 assessed as dissociation rate constant after 30 secs by surface plasmon resonance assay
Carbonic anhydrase 9 [14] = target: T1, Carbonic anhydrase 9; test: Binding affinity to human recombinant CA9 catalytic domain assessed as dissociation constant calculated from kinetic parameters at pH 8 by surface plasmon resonance assay; in short: as §1
Carbonic anhydrase 9 [15] = target: T1, Carbonic anhydrase 9; test: Binding affinity to human recombinant CA9 catalytic domain after 30 secs by surface plasmon resonance assay
In short: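 SPR kinetics at 25 °C on amine-coupled isozyme surfaces, with immobilization protein level and acetate coupling pH set per isozyme. Running buffer PBST, pH 7.4, with 2 % DMSO.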

Carbonic anhydrase 9 [16] = target: T1, Carbonic anhydrase 9; test: Binding affinity to human recombinant CA9 catalytic domain assessed as dissociation rate constant at pH 7 by surface plasmon resonance assay; in short: as §1
Carbonic anhydrase 9 [17] = target: T1, Carbonic anhydrase 9; test: Binding affinity to human recombinant CA9 catalytic domain assessed as association rate constant at pH 7 by surface plasmon resonance assay; in short: as §1
Carbonic anhydrase 7 [18] = target: T2, Carbonic anhydrase 7; test: Binding affinity to human recombinant CA7 by fluorescence-based thermal shift assay
Carbonic anhydrase 9 [19] = target: T1, Carbonic anhydrase 9; test: Binding affinity to human recombinant CA9 catalytic domain assessed as dissociation constant calculated from kinetic parameters at pH 6 by surface plasmon resonance assay; in short: as §1
Carbonic anhydrase 9 [20] = target: T1, Carbonic anhydrase 9; test: Binding affinity to human recombinant CA9 catalytic domain by fluorescence-based thermal shift assay
Carbonic anhydrase 12 [21] = target: T3, Carbonic anhydrase 12; test: Binding affinity to human recombinant CA12 catalytic domain assessed as dissociation constant calculated from saturation signal at pH 6 by surface plasmon resonance assay
Carbonic anhydrase 2 = Carbonic anhydrase 2 (Homo sapiens, UniProt P00918); test: Binding affinity to human recombinant CA2 expressed in Escherichia coli by fluorescence-based thermal shift assay
Carbonic anhydrase 12 [22] = target: T3, Carbonic anhydrase 12; test: Binding affinity to human recombinant CA12 catalytic domain after 30 secs by surface plasmon resonance assay

Carbonic anhydrase 1, sequence (P00915 whole entry, the tested form may be a part): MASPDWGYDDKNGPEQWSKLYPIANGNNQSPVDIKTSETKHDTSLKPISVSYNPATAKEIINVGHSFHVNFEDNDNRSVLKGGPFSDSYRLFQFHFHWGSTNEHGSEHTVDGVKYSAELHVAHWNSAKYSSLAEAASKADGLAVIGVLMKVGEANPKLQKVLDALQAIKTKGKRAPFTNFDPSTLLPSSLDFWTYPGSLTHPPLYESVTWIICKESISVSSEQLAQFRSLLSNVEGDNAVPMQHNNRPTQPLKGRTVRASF

Kd (Carbonic anhydrase 1): 9100 nM
Dissociation rate constant (koff) (Carbonic anhydrase 9 [1]): 6.2 ×10⁻³ /s
Kd (Carbonic anhydrase 9 [2]): 46 nM
Kd (Carbonic anhydrase 7 [3]): 510 nM
Kd (Carbonic anhydrase 12 [4]): 840 nM
K (Carbonic anhydrase 9 [5]): 2.9 ×10⁵ /M/s
Kd (Carbonic anhydrase 12 [6]): 390 nM
Activity (Carbonic anhydrase 13 [7]): Active
Dissociation rate constant (koff) (Carbonic anhydrase 9 [8]): 7.9 ×10⁻³ /s
Kd (Carbonic anhydrase 13 [9]): 33 nM
K (Carbonic anhydrase 9 [10]): 3.3 ×10⁵ /M/s
Kd (Carbonic anhydrase 12 [11]): 100 nM
K (Carbonic anhydrase 9 [12]): 5.8 ×10⁴ /M/s
koff (dissociation rate constant) (Carbonic anhydrase 7 [13]): 1 ×10⁻² /s
Kd (Carbonic anhydrase 9 [14]): 19 nM
Kd (Carbonic anhydrase 9 [15]): 27 nM
Dissociation rate constant (koff) (Carbonic anhydrase 9 [16]): 7.2 ×10⁻³ /s
K (Carbonic anhydrase 9 [17]): 1.6 ×10⁵ /M/s
Kd (Carbonic anhydrase 7 [18]): 74 nM
Kd (Carbonic anhydrase 9 [19]): 140 nM
Kd (Carbonic anhydrase 9 [20]): 0.17 nM
Kd (Carbonic anhydrase 12 [21]): 2600 nM
Kd (Carbonic anhydrase 2): 450 nM
Kd (Carbonic anhydrase 12 [22]): 400 nM
SMILES: CCCSc1c(F)c(F)c(S(N)(=O)=O)c(NC2CCCCCCC2)c1F
